Data on 24 compounds can be found in ChEMBL document CHEMBL1240527, “3'-Deoxy phosphoramidate dinucleosides as improved inhibitors of hepatitis C virus subgenomic replicon and NS5B polymerase activity” (J Med Chem, 2010).

The nature of data set [1]: Inhibition of HCV recombinant His6x-tagged NS5B Cdelta55 polymerase-mediated RNA synthesis expressed in Escherichia coli BL21(DE3) assessed as reduction of pppGpC accumulation after 15 mins. Further details: species or system Hepacivirus hominis. In a few lines:
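Inhibitor range 0–1000 μM. Reaction started with 2 mM MnCl2, 1 mM MgCl2, 50 μM γ-32P-GTP and 100 μM CTP, then 15 min at 30 C. EDTA/formamide quench. pppGpC resolved on sequencing gel and quantified by phosphorimaging. IC50 fitted; at least three experiments.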

The next data set has as its system Hepatitis C virus. Briefly: Antiviral activity against HCV1b infected in human HuH6 cells assessed as inhibition of viral RNA replication after 3 days by RT-PCR analysis. The format is functional, organism-based, Hepacivirus hominis. Conditions: genotype 1b, HuH-6, 72 h. In a few lines: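 Huh-6 cells stably carrying a genotype 1b (Con1-derived) subgenomic HCV replicon, seeded 1.5 × 10^4 cells/well and incubated 24 h at 37 C, 5% CO2. Then exposed to serial dilutions from 0.025 to 65 μM (10 concentrations) in complete DMEM for 3 days. Lysates assayed for replicon RNA by real-time RT-qPCR against a neomycin-plasmid standard curve. EC50 is 50% RNA reduction versus untreated control, averaged over three independent experiments.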

The nature of data set [2]: Cytotoxicity against human HuH6 cells after 3 days by MTS/PMS method. The format is cell-based. In a few lines: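 Run in parallel with the replicon assay: Huh-6 genotype 1b replicon cells seeded 1.5 × 10^4/well, treated 24 h later with 0.025–65 μM compound in complete DMEM for 3 days at 37 C, 5% CO2. Cell number read by MTS/PMS. CC50 is the concentration giving 50% reduction in proliferation of exponentially growing cells versus untreated control.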

`CO[C@@H]1[C@H](O[P@](=O)(NCCCC(C(=O)O)C(=O)O)OC[C@@H]2C[C@@H](O)[C@H](n3ccc(N)nc3=O)O2)[C@@H](COP(=O)(O)O)O[C@H]1n1cnc2c(=O)[nH]c(N)nc21`: in data set [1], the IC50 (commonly the midpoint of a concentration-inhibition curve) is 57 µM.

As to `CO[C@@H]1[C@H](OP(=O)(NCCCCCC(=O)O)OC[C@@H]2C[C@@H](O)[C@H](n3ccc(N)nc3=O)O2)[C@@H](CO)O[C@H]1n1cnc2c(=O)[nH]c(N)nc21` (some centres undefined), in data set [1], the IC50 stood at 67 µM.

As for `CO[C@@H]1[C@H](OP(=O)(NCCCCCC(=O)O)OC[C@H]2O[C@@H](n3ccc(N)nc3=O)[C@H](O)[C@@H]2O)[C@@H](COP(=O)(O)O)O[C@H]1n1cnc2c(=O)[nH]c(N)nc21` (some centres undefined), the IC50 in data set [1] was found to be 83 µM.

With `COCCOCCN[P@](=O)(OC[C@@H]1C[C@@H](O)[C@H](n2ccc(N)nc2=O)O1)O[C@H]1[C@@H](OC)[C@H](n2cnc3c(=O)[nH]c(N)nc32)O[C@@H]1COP(=O)(O)O`, the 50% inhibitory concentration (IC50) in data set [1] was 42 µM.

For the compound `CO[C@@H]1[C@H](OP(=O)(NCCCOP(=O)(O)O)OC[C@@H]2C[C@@H](O)[C@H](n3ccc(N)nc3=O)O2)[C@@H](CO)O[C@H]1n1cnc2c(=O)[nH]c(N)nc21` (some centres undefined), the IC50 in data set [1] is 21 µM.

Take `COCCNP(=O)(OC[C@@H]1C[C@@H](O)[C@H](n2ccc(N)nc2=O)O1)O[C@H]1[C@@H](OC)[C@H](n2cnc3c(=O)[nH]c(N)nc32)O[C@@H]1COP(=O)(O)O` (some centres undefined): the IC50 in data set [1] is 29 µM. For the same compound, in the data set with Hepatitis C virus, the EC50 (in general, the midpoint of the concentration-response curve) was 19.4 µM. Moreover, in data set [2], the CC50 (in general, the concentration that lowers cell viability or growth by half) at 72 h was greater than 65 µM.

As for `COCCN[P@](=O)(OC[C@@H]1C[C@@H](O)[C@H](n2ccc(N)nc2=O)O1)O[C@H]1[C@@H](OC)[C@H](n2cnc3c(=O)[nH]c(N)nc32)O[C@@H]1COP(=O)(O)O`, the IC50 in data set [1] worked out at 7 µM. Further, in the data set on Hepatitis C virus, the EC50 is 2.5 µM. For the same compound, in data set [2], the CC50 at 72 h is greater than 65 µM.

As for `COCCN[P@@](=O)(OC[C@@H]1C[C@@H](O)[C@H](n2ccc(N)nc2=O)O1)O[C@H]1[C@@H](OC)[C@H](n2cnc3c(=O)[nH]c(N)nc32)O[C@@H]1COP(=O)(O)O`, in data set [1], the IC50 worked out at 72 µM. Also, the EC50 with Hepatitis C virus came to 1.6 µM. The compound further registered a CC50 at 72 h in data set [2] greater than 65 µM.

Consider `CO[C@@H]1[C@H](O[P@](=O)(NCCCCCC(=O)O)OC[C@@H]2C[C@@H](O)[C@H](n3ccc(N)nc3=O)O2)[C@@H](COP(=O)(O)O)O[C@H]1n1cnc2c(=O)[nH]c(N)nc21`, for which the IC50 in data set [1] was found to be 13 µM.

Take `COCCOCCNP(=O)(OC[C@@H]1C[C@@H](O)[C@H](n2ccc(N)nc2=O)O1)O[C@H]1[C@@H](OC)[C@H](n2cnc3c(=O)[nH]c(N)nc32)O[C@@H]1COP(=O)(O)O` (some centres undefined): the half-inhibitory concentration (IC50) in data set [1] came out at 18 µM. Moreover, in the data set with Hepatitis C virus, the EC50 worked out at 3.6 µM. Moreover, in data set [2], the CC50 at 72 h is greater than 65 µM.

For the compound `COCCN[P@](=O)(OC[C@H]1O[C@@H](n2ccc(N)nc2=O)[C@H](O)[C@@H]1O)O[C@H]1[C@@H](OC)[C@H](n2cnc3c(=O)[nH]c(N)nc32)O[C@@H]1COP(=O)(O)O`, the IC50 in data set [1] came out at 37 µM. The EC50 in the data set on Hepatitis C virus was found to be 4.5 µM. In data set [2], this compound registered a CC50 at 72 h greater than 65 µM.

`CO[C@@H]1[C@H](OP(=O)(NCCCOP(=O)(O)O)OC[C@@H]2C[C@@H](O)[C@H](n3ccc(N)nc3=O)O2)[C@@H](COP(=O)(O)O)O[C@H]1n1cnc2c(=O)[nH]c(N)nc21` (some centres undefined): the IC50 in data set [1] was 10 µM. Further, in the data set with Hepatitis C virus, the EC50 came to 3.9 µM. Besides, the CC50 at 72 h in data set [2] is greater than 65 µM.

Turning to `CO[C@@H]1[C@H](O[P@@](=O)(NCCCC(C(=O)O)C(=O)O)OC[C@@H]2C[C@@H](O)[C@H](n3ccc(N)nc3=O)O2)[C@@H](COP(=O)(O)O)O[C@H]1n1cnc2c(=O)[nH]c(N)nc21`, in data set [1], the IC50 was found to be 121 µM.

Take `CO[C@@H]1[C@H](O[P@@](=O)(NCCCOP(=O)(O)O)OC[C@@H]2C[C@@H](O)[C@H](n3ccc(N)nc3=O)O2)[C@@H](COP(=O)(O)O)O[C@H]1n1cnc2c(=O)[nH]c(N)nc21`: the IC50 in data set [1] was 20.3 µM.

As to `COCCNP(=O)(OC[C@H]1O[C@@H](n2ccc(N)nc2=O)[C@H](O)[C@@H]1O)O[C@H]1[C@@H](OC)[C@H](n2cnc3c(=O)[nH]c(N)nc32)O[C@@H]1COP(=O)(O)O` (some centres undefined), the IC50 in data set [1] worked out at 140 µM. The EC50 in the data set on Hepatitis C virus was greater than 50 µM. The same compound returned a CC50 at 72 h in data set [2] greater than 65 µM.

`CO[C@@H]1[C@H](O[P@](=O)(NCCCOP(=O)(O)O)OC[C@@H]2C[C@@H](O)[C@H](n3ccc(N)nc3=O)O2)[C@@H](COP(=O)(O)O)O[C@H]1n1cnc2c(=O)[nH]c(N)nc21`: in data set [1], the half-inhibitory concentration (IC50) came out at 18.5 µM.

Consider `CO[C@@H]1[C@H](O[P@@](=O)(NCCCCCC(=O)O)OC[C@@H]2C[C@@H](O)[C@H](n3ccc(N)nc3=O)O2)[C@@H](COP(=O)(O)O)O[C@H]1n1cnc2c(=O)[nH]c(N)nc21`, for which, in data set [1], the IC50 was found to be 9 µM.

As for `CO[C@@H]1[C@H](O[P@@](=O)(NCCCCCC(=O)O)OC[C@H]2O[C@@H](n3ccc(N)nc3=O)[C@H](O)[C@@H]2O)[C@@H](COP(=O)(O)O)O[C@H]1n1cnc2c(=O)[nH]c(N)nc21`, the IC50 in data set [1] came out at 26 µM.

As to `CO[C@@H]1[C@H](OP(=O)(NCCCCCC(=O)O)OC[C@@H]2C[C@@H](O)[C@H](n3ccc(N)nc3=O)O2)[C@@H](COP(=O)(O)O)O[C@H]1n1cnc2c(=O)[nH]c(N)nc21` (some centres undefined), in data set [1], the IC50 was 34 µM. Also, the EC50 in the data set on Hepatitis C virus came to 1.7 µM. Besides, the CC50 at 72 h in data set [2] is greater than 65 µM.

In the case of `CO[C@@H]1[C@H](O[P@](=O)(NCCCCCC(=O)O)OC[C@H]2O[C@@H](n3ccc(N)nc3=O)[C@H](O)[C@@H]2O)[C@@H](COP(=O)(O)O)O[C@H]1n1cnc2c(=O)[nH]c(N)nc21`, the IC50 in data set [1] came out at 16 µM.

For the compound `COCCOCCN[P@@](=O)(OC[C@@H]1C[C@@H](O)[C@H](n2ccc(N)nc2=O)O1)O[C@H]1[C@@H](OC)[C@H](n2cnc3c(=O)[nH]c(N)nc32)O[C@@H]1COP(=O)(O)O`, the IC50 in data set [1] worked out at 64 µM.

For the compound `CO[C@@H]1[C@H](OP(=O)(NCCCC(C(=O)O)C(=O)O)OC[C@@H]2C[C@@H](O)[C@H](n3ccc(N)nc3=O)O2)[C@@H](CO)O[C@H]1n1cnc2c(=O)[nH]c(N)nc21` (some centres undefined), the IC50 in data set [1] stood at 19 µM.

As for `CO[C@@H]1[C@H](OP(=O)(NCCCC(C(=O)O)C(=O)O)OC[C@@H]2C[C@@H](O)[C@H](n3ccc(N)nc3=O)O2)[C@@H](COP(=O)(O)O)O[C@H]1n1cnc2c(=O)[nH]c(N)nc21` (some centres undefined), the IC50 in data set [1] amounted to 8 µM. Also, the EC50 with Hepatitis C virus was 2.6 µM. The compound also registered a CC50 at 72 h in data set [2] greater than 65 µM.

Consider `COCCN[P@@](=O)(OC[C@H]1O[C@@H](n2ccc(N)nc2=O)[C@H](O)[C@@H]1O)O[C@H]1[C@@H](OC)[C@H](n2cnc3c(=O)[nH]c(N)nc32)O[C@@H]1COP(=O)(O)O`, for which the IC50 in data set [1] worked out at 28 µM. Also, the EC50 in the data set with Hepatitis C virus stood at 38 µM. This compound also registered a CC50 at 72 h in data set [2] greater than 65 µM.
